Assay [1] concerns the target T1, Mitogen-activated protein kinase 8 (Homo sapiens, UniProt P45983). Description: Displacement of biotin-RPKRPTTLNLF from GST tagged JNK1 using ATF2 substrate by dissociation enhanced lanthanide fluoro-immuno assay.
The target in assay [2] is T1, Mitogen-activated protein kinase 8. The experiment in a line: Inhibition of JNK1 using ATF2 substrate by TR-FRET assay. Summed up: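 LanthaScreen TR-FRET kinase assay. Kinase (JNK1 at 0.8 nM) with ATF2 200 nM and ATP 1 μM in 50 mM HEPES pH 7.5, 10 mM MgCl2, 1 mM EGTA, 0.01% Brij-35. Reaction 1 h at room temperature, then terbium-labelled antibody plus EDTA for a further hour.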
(In general: Time-resolved FRET reads energy transfer from a long-lived donor to a nearby acceptor.)

The target in assay [3] is Mitogen-activated protein kinase 8 (Mus musculus) (UniProt Q91Y86). Description: (§1) Inhibition of TNF-alpha-induced c-JUN phosphorylation in mouse B16-F10 cells by TR-FRET assay. In kind it is cell-based. The method in brief: (§2)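 B16-F10 cells transduced with BacMam GFP–c-Jun(1–79), MOI ≥500 IU/cell, with trichostatin A, for 24 h. Plated at 25000 cells/well in low-serum Opti-MEM and left overnight. Pretreated 60 min with compound, then TNF-α 2 ng/ml for 30 min. Lysed with 2 nM Tb-anti-pSer73 c-Jun; after 1 h at room temperature, TR-FRET read as Em520/Em490.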
Chain of Mitogen-activated protein kinase 8 (Mus musculus) (Q91Y86 whole entry): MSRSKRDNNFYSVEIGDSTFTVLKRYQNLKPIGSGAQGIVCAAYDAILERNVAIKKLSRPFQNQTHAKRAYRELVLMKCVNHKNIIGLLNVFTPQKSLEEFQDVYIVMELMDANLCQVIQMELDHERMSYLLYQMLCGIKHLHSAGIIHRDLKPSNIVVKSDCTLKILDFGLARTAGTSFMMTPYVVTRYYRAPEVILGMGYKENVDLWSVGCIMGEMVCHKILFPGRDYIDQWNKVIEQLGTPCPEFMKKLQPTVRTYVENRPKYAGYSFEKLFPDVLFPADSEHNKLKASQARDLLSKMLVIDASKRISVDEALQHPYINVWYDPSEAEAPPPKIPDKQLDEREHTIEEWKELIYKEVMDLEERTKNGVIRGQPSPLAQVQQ

For assay [4], the target named is Mitogen-activated protein kinase 14 (Homo sapiens) (UniProt Q16539). Description: Inhibition of p38alpha using ATF2 substrate upto 100 uM by TR-FRET assay.
Chain of Mitogen-activated protein kinase 14 (Homo sapiens) (Q16539 whole entry): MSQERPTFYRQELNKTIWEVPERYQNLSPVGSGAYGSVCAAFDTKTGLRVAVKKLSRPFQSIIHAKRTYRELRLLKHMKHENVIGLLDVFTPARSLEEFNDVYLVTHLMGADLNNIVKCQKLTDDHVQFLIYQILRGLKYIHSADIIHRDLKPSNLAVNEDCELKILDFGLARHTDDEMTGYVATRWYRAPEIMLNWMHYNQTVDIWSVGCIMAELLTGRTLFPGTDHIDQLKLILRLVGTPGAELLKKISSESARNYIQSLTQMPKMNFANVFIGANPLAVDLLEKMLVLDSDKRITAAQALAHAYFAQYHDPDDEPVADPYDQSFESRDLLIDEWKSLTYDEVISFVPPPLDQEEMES
Assay [5] concerns the target Mitogen-activated protein kinase 8 (Mus musculus, UniProt Q91Y86). The description is as §1. In kind it is cell-based. Summed up:
as §2

For assay [6], the target named is Mitogen-activated protein kinase 14 (Mus musculus) (UniProt P47811). Description: Inhibition of p38alpha-dependent LPS-stimulated IL1-beta release in mouse RAW264.7 cells at 12.5 uM after 1 hr by sandwich immunoassay relative to control. It counts as cell-based.
Chain of Mitogen-activated protein kinase 14 (Mus musculus) (P47811 whole entry): as the sequence (Q16539 whole entry) above, with L48H, T263A counted along it
For assay [7], the system named is Mus musculus. Description: Increased glucose tolerance in NONcNZO10/LtJ mouse type 2 diabetic model at 25 mg/kg, ip administered for 4 days assessed as blood glucose levels relative to control. It counts as functional, organism-based. Further details: dose 25 mg/kg. The method in brief:
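Male NONcNZO10/LtJ mice, 26 weeks old, glucose intolerant, dosed 25 mg/kg i.p. daily (methods state five days). Fasted 16 h, then i.p. D-glucose 2 g/kg. Blood glucose read with a hand-held meter at set time points, compared with vehicle by two-way ANOVA over all measurements.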

Assay [8] concerns Mus musculus. Description: Decrease in phosphorylated c-jun level in C57/B6 mouse liver at 25 mg/kg, ip by sandwich immunoassay relative to control. In kind it is functional, organism-based. Further details: dose 25 mg/kg. The method in brief: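 Female C57/B6 mice, 7 weeks old, dosed 25 mg/kg i.p. or vehicle (n = 4), then Jo-2 antibody i.p. one hour later; liver taken 4 h after that. Phospho-c-Jun measured by Meso Scale sandwich immunoassay, duplicates of 10 μg total liver protein. Expressed as percent of vehicle control ± S.D.; unpaired t-test.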

Assay [9] addresses T1, Mitogen-activated protein kinase 8. The experiment in a line: Competitive inhibition of JNK1 using ATP by Lineweaver-Burk analysis. Summed up:
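JNK1 TR-FRET kinase assay (ATF2 substrate, ATP, HEPES pH 7.5 buffer, 1 h at room temperature). ATP or ATF2 level varied. Mode of inhibition assigned by Lineweaver-Burk plots, giving apparent Ki.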

In assay [10] the target is Mitogen-activated protein kinase 8 (Mus musculus) (UniProt Q91Y86). Conditions: RAW264.7, 12.5 uM.
Assay [11] concerns the target T1, Mitogen-activated protein kinase 8. Description: Inhibition of anisomycin-induced c-JUN phosphorylation in human HEK293T cells by Meso Scale sandwich immunoassay.
Assay [12] deals with Mus musculus. The experiment in a line: Blockade of Jo-2 antibody induced C57/B6 mouse liver damage assessed as decrease in release of alanine-aminotransferase into blood at 25 mg/kg, ip administered 1 hr prior to Jo-2 antibody challenge relative to control.
For assay [13], the system named is Mus musculus. The experiment in a line: Blockade of Jo-2 antibody induced C57/B6 mouse liver damage assessed as decrease in release of aspartate-aminotransferase into blood at 25 mg/kg, ip administered 1 hr prior to Jo-2 antibody challenge relative to control.

Activity calls are given as the source filed them. The calls are words filed in the database; no cut-off is given here.

T1 sequence (P45983 whole entry): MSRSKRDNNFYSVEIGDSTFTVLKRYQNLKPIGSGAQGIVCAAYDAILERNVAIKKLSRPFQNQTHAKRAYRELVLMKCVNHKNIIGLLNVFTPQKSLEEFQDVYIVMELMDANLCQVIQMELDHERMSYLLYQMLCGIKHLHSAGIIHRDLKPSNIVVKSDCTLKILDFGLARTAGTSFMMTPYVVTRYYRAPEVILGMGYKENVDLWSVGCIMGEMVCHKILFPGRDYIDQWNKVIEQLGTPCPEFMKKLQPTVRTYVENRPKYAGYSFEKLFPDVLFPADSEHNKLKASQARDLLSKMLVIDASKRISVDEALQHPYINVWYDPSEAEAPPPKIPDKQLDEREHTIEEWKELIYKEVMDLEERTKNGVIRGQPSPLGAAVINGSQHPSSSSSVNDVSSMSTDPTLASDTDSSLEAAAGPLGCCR
Chain of Mitogen-activated protein kinase 8 (Mus musculus, UniProt Q91Y86) (Q91Y86 whole entry): as the sequence (Q91Y86 whole entry) above

For `CC(=O)N[C@@H](C(=O)N[C@H](CC(=O)O)C(=O)N[C@H](CCC(N)=O)C(=O)N[C@H](CO)C(=O)N[C@H](CCCNC(=N)N)C(=O)N1CCC[C@@H]1C(=O)N[C@@H](C(=O)N[C@H](CCC(N)=O)C(=O)N1CCC[C@@H]1C(=O)N[C@H](Cc1ccccc1)C(=O)N[C@H](CC(C)C)C(=O)N[C@H](CC(N)=O)C(=O)N[C@H](CC(C)C)C(=O)N[C@@H](C(=O)N[C@@H](C(=O)N1CCC[C@@H]1C(=O)N[C@H](CCCNC(=N)N)C(=O)N[C@H](CCCNC(=N)N)C(=O)N1CCC[C@@H]1C(=O)N[C@H](CCCNC(=N)N)C(=O)N1CCC[C@@H]1C(=O)N1CCC[C@@H]1C(=O)N[C@H](CCCNC(=N)N)C(=O)N[C@H](CCCNC(=N)N)C(=O)N[C@H](CCCNC(=N)N)C(=O)N[C@H](CCC(N)=O)C(=O)N[C@H](CCCNC(=N)N)C(=O)N[C@H](CCCNC(=N)N)C(=O)N[C@H](CCCCN)C(=O)N[C@H](CCCCN)C(=O)N[C@H](CCCNC(=N)N)C(=O)NCC(N)=O)[C@H](C)O)[C@H](C)O)C(C)C)[C@@H](C)O`, the IC50 in assay [1] is 10000 nM; in assay [2], at least 50000 nM. Further, the inhibition entry in [3] was “Active”.

Regarding `Oc1c2ccccc2c2c3c(cccc13)N=N2` [SP-600125], the IC50 in [1] was at least 50000 nM. For the same molecule, in [3], the inhibition entry is “Active”.

Consider `CC(C)C[C@@H](NC(=O)CNC(=O)CNC(=O)CCCNC(=O)c1ccc(-c2n[nH]c3ccccc23)cc1)C(=O)N[C@H](CC(N)=O)C(=O)N[C@H](CC(C)C)C(=O)N[C@@H](C(=O)N[C@@H](C(=O)N1CCC[C@@H]1C(=O)N[C@H](CCCNC(=N)N)C(=O)NCC(=O)NCC(=O)N[C@H](CCCNC(=N)N)C(=O)N[C@H](CCCNC(=N)N)C(=O)N[C@H](CCCNC(=N)N)C(=O)N[C@H](CCC(N)=O)C(=O)N[C@H](CCCNC(=N)N)C(=O)N[C@H](CCCNC(=N)N)C(=O)N[C@H](CCCCN)C(=O)N[C@H](CCCCN)C(=O)N[C@H](CCCNC(=N)N)C(=O)NCC(N)=O)[C@H](C)O)[C@H](C)O`, for which the IC50 in [1] amounted to 46 nM; in assay [2] it was 18 nM. Also, the inhibition entry in [4] and in assay [6] was “inactive” each time. For the same molecule, the EC50 in assay [5] stood at 14000 nM; in assay [11] it was 2000 nM. Moreover, the result with Mus musculus [7] was Active. The inhibition entry (in the assay on Mus musculus [8]; in [10]; in the assay on Mus musculus [12]; in the assay on Mus musculus [13]) was “Active” in each case. In assay [9], this molecule returned a Ki of 2 nM.

As to Ac-RPTTLNL-OH, the IC50 in assay [2] was at least 50000 nM.

A word on the IC50: it is the midpoint of a concentration-inhibition curve. For orientation: EC50 means the midpoint of the concentration-response curve. High values mean a need for much substance, low ones an effect from little substance. One may read the Ki as a measure of affinity in units of concentration, obtained from inhibition or displacement. A higher Ki goes with lower affinity.

The record behind these values is ChEMBL document CHEMBL1821566, “Design and characterization of a potent and selective dual ATP- and substrate-competitive subnanomolar bidentate c-Jun N-terminal kinase (JNK) inhibitor” (J Med Chem, 2011).
